Source: ChEMBL document CHEMBL1146838, “4-Hydroxy-3-methyl-6-phenylbenzofuran-2-carboxylic acid ethyl ester derivatives as potent anti-tumor agents” (Bioorg Med Chem Lett, 2004)
In brackets after ≈: the same amount, converted by molar mass.

These compounds were tested on WI-38 VA13 (assay: Cytotoxicity against VA13 cell line; Expressed as effective concentration). Conditions: Homo sapiens.
Assay type: functional, cell-based
Method in brief: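 Human tumorigenic VA13 cells grown in MEM-E with penicillin/streptomycin and 10% fetal calf serum, seeded at 1.5–3.0×10³ cells/well, cultured 2–3 days. Compounds in DMSO (final <0.5%) added for 24 h, then washed out and cells cultured a further 3 days in fresh medium. XTT with phenazine methosulfate added for 2.5 h, OD450 read. Viability computed relative to untreated and cell-free blanks; EC50 taken from dose–response curve.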

| SMILES | EC50 [µg/mL] |
| --- | --- |
| COc1ccc(OC)c(C(=O)c2oc3cc(-c4ccccc4)cc(O)c3c2C)c1 | 0.09 (≈ 0.232 µM) |
| COc1ccc(C(=O)c2oc3cc(-c4ccccc4)cc(O)c3c2C)cc1 | 0.28 (≈ 0.781 µM) |
| CCOC(=O)c1oc2cc(-c3ccccc3)cc(O)c2c1C | 0.04 (≈ 0.135 µM) |
| Cc1c(C(=O)C(C)(C)C)oc2cc(-c3ccccc3)cc(O)c12 | 0.41 (≈ 1.33 µM) |
| CC(=O)c1oc2cc(-c3ccccc3)cc(O)c2c1C | 0.08 (≈ 0.3 µM) |
| Cc1c(C(=O)c2ccccc2)oc2cc(-c3ccccc3)cc(O)c12 | 0.6 (≈ 1.83 µM) |
| Cc1c(C(=O)c2nccs2)oc2cc(-c3ccccc3)cc(O)c12 | 0.4 (≈ 1.19 µM) |
| COCc1ccccc1C(=O)c1oc2cc(-c3ccccc3)cc(O)c2c1C | 0.1 (≈ 0.269 µM) |
| COc1ccc(CCOC(=O)c2oc3cc(-c4ccccc4)cc(O)c3c2C)cc1 | 0.02 (≈ 0.0497 µM) |
| COc1ccc(CCOC(=O)c2oc3cc(-c4ccccc4)cc(O)c3c2C)cc1OC | 0.021 (≈ 0.0486 µM) |
| COc1ccc(C(=O)c2oc3cc(-c4ccccc4)cc(O)c3c2C)c(C(F)(F)F)c1 | 0.4 (≈ 0.938 µM) |
| Cc1c(C(=O)c2ccc(Oc3ccccc3)cc2)oc2cc(-c3ccccc3)cc(O)c12 | > 4 |
| CCCC(=O)c1oc2cc(-c3ccccc3)cc(O)c2c1C | 0.59 (≈ 2 µM) |
| Cc1c(C(=O)c2cccs2)oc2cc(-c3ccccc3)cc(O)c12 | 2 (≈ 5.98 µM) |
| Cc1c(C(=O)c2cccc(OC(C)C)c2)oc2cc(-c3ccccc3)cc(O)c12 | 0.35 (≈ 0.906 µM) |
| Cc1c(C(=O)c2cccc(C(F)(F)F)c2)oc2cc(-c3ccccc3)cc(O)c12 | > 4 |
| Cc1c(C(=O)c2ccccc2-c2ccccc2)oc2cc(-c3ccccc3)cc(O)c12 | 0.1 (≈ 0.247 µM) |
| COc1ccc(C(=O)c2oc3cc(-c4ccccc4)cc(O)c3c2C)cc1OC | 0.45 (≈ 1.16 µM) |
| Cc1c(C(=O)c2ccc(F)c(F)c2)oc2cc(-c3ccccc3)cc(O)c12 | 0.4 (≈ 1.1 µM) |
| Cc1c(C(=O)C2CCCCC2)oc2cc(-c3ccccc3)cc(O)c12 | 0.45 (≈ 1.35 µM) |

| SMILES | EC50 [µg/mL] |
| --- | --- |
| Cc1c(C(=O)c2cccc(CN(C)C)c2)oc2cc(-c3ccccc3)cc(O)c12 | 0.09 (≈ 0.233 µM) |
| Cc1c(C(=O)Cc2ccccc2)oc2cc(-c3ccccc3)cc(O)c12 | > 4 |
| Cc1ncsc1CCOC(=O)c1oc2cc(-c3ccccc3)cc(O)c2c1C | 0.055 (≈ 0.14 µM) |
| Cc1c(C(=O)c2ccc(CN(C)C)cc2)oc2cc(-c3ccccc3)cc(O)c12 | > 4 |
| Cc1c(C(=O)c2ccc(N(C)C)cc2)oc2cc(-c3ccccc3)cc(O)c12 | > 4 |
| CCCCC(=O)c1oc2cc(-c3ccccc3)cc(O)c2c1C | 2 (≈ 6.49 µM) |
| COc1cc(C(F)(F)F)ccc1C(=O)c1oc2cc(-c3ccccc3)cc(O)c2c1C | 0.26 (≈ 0.61 µM) |
| COc1ccc(C(=O)c2oc3cc(-c4ccccc4)cc(O)c3c2C)c(OC)c1 | 0.04 (≈ 0.103 µM) |
| Cc1c(C(=O)c2cnc3ccccc3c2)oc2cc(-c3ccccc3)cc(O)c12 | > 4 |
| Cc1c(C(=O)CCc2ccccc2)oc2cc(-c3ccccc3)cc(O)c12 | > 4 |
| CCc1ccc(C(=O)c2oc3cc(-c4ccccc4)cc(O)c3c2C)cc1 | > 4 |
| Cc1c(C(=O)O)oc2cc(-c3ccccc3)cc(O)c12 | > 4 |
| Cc1c(C(=O)OC(C)C)oc2cc(-c3ccccc3)cc(O)c12 | 0.06 (≈ 0.193 µM) |
| Cc1c(C(=O)c2cncnc2)oc2cc(-c3ccccc3)cc(O)c12 | 0.7 (≈ 2.12 µM) |
| Cc1c(C(=O)C(C)C)oc2cc(-c3ccccc3)cc(O)c12 | 0.41 (≈ 1.39 µM) |
| Cc1c(C(=O)NCCc2ccccn2)oc2cc(-c3ccccc3)cc(O)c12 | 1.5 (≈ 4.03 µM) |
| Cc1c(C(=O)c2ccccn2)oc2cc(-c3ccccc3)cc(O)c12 | 0.6 (≈ 1.82 µM) |
| COc1ccccc1C(=O)c1oc2cc(-c3ccccc3)cc(O)c2c1C | 0.09 (≈ 0.251 µM) |
| CCC(=O)c1oc2cc(-c3ccccc3)cc(O)c2c1C | 0.27 (≈ 0.963 µM) |
